Most compounds without a hit are left out; they make up all but 2% or so of the library.
ARFGAP1 inh = inhibitors of rat ARFGAP1 GAP activity, primary screen, biochemical, fluorescence polarization, GDP tracer; ADP-ribosylation factor GTPase-activating protein 1 (Rattus norvegicus), Q62848; Arfgap1-stimulated ARF1 GTP hydrolysis, GDP FP detection; inhibition, % at 16.5 µM; actives 0.26% (n = 360,000); AID 651572, 2012;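 active means inhibition above a per-plate limit, mean inhibition of low control wells plus 3 SD, cut at about 25% in these data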;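 further: 0% = DMSO wells with enzyme and 100% = wells lacking Arfgap1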
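Material: rat Arfgap1 GAP domain (His6, aa 1-136), purified enzyme. Also added: human ARF1(Δ1-17)-GTP substrate. Compound dosing: 16.5 µM single point, 1.26% DMSO. Timing: enzyme reaction 120 min at 25 °C after 20 min preincubation. Signal: GDP detection by fluorescence polarization. Read-out basis: percent inhibition of GAP-stimulated GDP formation, scaled between DMSO and no-Arfgap1 medians.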
LEDGF integ inh = blockers of LEDGF/p75-dependent integrase strand transfer – biochemical, TR-FRET, high throughput, primary screen | HIV-1 integrase (with human LEDGF/p75) | TR-FRET IN-LEDGF/p75 DNA integration, Eu/Cy5 | inhibition, % at 3.7 µM | actives 0.64% (n = 370,000);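 active means inhibition above the screen-wide mean plus 3 SD, cut at about 13% in these data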;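 further: signal is the Cy5 over europium emission ratio at 671 and 618 nm; 0% = plate median of compound wells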
ASAP1 inh = inhibitors of human ASAP1 ArfGAP activity, primary screen, biochemical, fluorescence polarization. actives 0.19% (n = 360,000). ASAP1-stimulated ARF1 GTP hydrolysis, GDP FP detection. AID 624377, 2012. inhibition, % at 16.5 µM; in the data active means inhibition above about 25%;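 further: 0% = vehicle with enzyme and substrate and 100% = no enzyme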
TCR CD3 inh = inhibitors of human TCR-CD3 interaction, primary screen, biochemical, fluorescence, TAMRA-labeled TCR probe | T-cell receptor (TCR) | inhibition, % at 9.4 µM | actives 0.37% (n = 360,000) | AID 651800, 2012; in the data active means inhibition above about 19%;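 further: recombinant mutant TCR 2C K166C tagged with TAMRA read by polarization; 0% = receptor in buffer alone and 100% = receptor with positive control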
UHRF1 binding = UHRF1 methylated DNA binding inhibitors, primary screen, counter-screen for MBD2 inhibitor project, biochemical, TR-FRET, human UHRF1, single concentration. E3 ubiquitin-protein ligase UHRF1 (Homo sapiens), Q96T88. UHRF1 binding to methylated oligo. inhibition, % at 4.4 µM. actives 0.75% (n = 370,000). AID 687016, 2013; in the data active means inhibition above about 21%;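 further: UHRF1 SRA domain binding a hemimethylated CpG hairpin DNA probe; 0% = median of test compound wells and 100% = reference inhibitor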
Target sequence (Q96T88 whole entry, looked up, the tested form may be a part): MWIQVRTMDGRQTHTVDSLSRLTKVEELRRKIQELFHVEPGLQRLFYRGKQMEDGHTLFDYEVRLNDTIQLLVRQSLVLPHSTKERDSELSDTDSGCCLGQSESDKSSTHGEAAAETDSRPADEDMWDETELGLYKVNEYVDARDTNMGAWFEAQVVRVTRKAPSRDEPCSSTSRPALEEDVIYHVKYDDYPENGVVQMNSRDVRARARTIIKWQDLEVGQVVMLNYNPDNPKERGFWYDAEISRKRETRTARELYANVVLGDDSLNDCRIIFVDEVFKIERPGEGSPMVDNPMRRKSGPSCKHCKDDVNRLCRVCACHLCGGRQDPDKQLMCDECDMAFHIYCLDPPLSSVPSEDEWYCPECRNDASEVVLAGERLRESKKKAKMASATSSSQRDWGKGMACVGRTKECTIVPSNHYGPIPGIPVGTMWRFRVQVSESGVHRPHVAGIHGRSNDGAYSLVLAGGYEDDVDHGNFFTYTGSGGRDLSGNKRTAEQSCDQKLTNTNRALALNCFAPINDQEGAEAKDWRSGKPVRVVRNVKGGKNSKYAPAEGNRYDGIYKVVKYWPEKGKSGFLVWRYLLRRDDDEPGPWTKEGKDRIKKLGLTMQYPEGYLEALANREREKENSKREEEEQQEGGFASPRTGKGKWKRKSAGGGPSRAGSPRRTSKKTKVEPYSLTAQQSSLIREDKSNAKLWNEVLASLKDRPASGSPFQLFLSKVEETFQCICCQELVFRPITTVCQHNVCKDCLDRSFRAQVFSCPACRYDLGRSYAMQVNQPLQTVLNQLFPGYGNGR
MBD2 DNA inh = inhibitors of MBD2 binding to methylated DNA, primary screen, biochemical, TR-FRET, DNA-binding domain, human; Methyl-CpG-binding domain protein 2 (Homo sapiens), Q9UBB5; MBD2 binding to methylated oligonucleotide; inhibition, % at 4.4 µM; actives 0.31% (n = 370,000); AID 686964, 2013; in the data active means inhibition above about 13%
IN multimer act = HIV-1 IN multimer formation enhancers, counter-screen for LEDGF/p75 integration inhibitor project, biochemical, TR-FRET. shares compounds with LEDGF integ inh. TR-FRET HIV-1 integrase multimerization. activation, % at 7.7 µM. actives 17% (n = 2,000); in the data active means activation above about 8.9%
TR-FRET interf = TR-FRET optical interference artefacts, confirmation, artefact control for LEDGF/p75-dependent integration inhibitor project, biochemical, HIV-1 IN multimerization; shares compounds with LEDGF integ inh; TR-FRET optical interference counterscreen; inhibition, % at 7.7 µM; 2,000 tested, under 10 active; AID 1053135, 2014;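 active means inhibition above the mean over all tested compounds plus 3 SD, which no compound reached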;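 further: 0% = integrase with antibodies and DMSO and 100% = antibodies without integrase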
LEDGF integ conf = inhibitors of HIV-1 IN-LEDGF/p75 DNA integration, confirmation, biochemical, TR-FRET. TR-FRET LEDGF/p75-dependent HIV-1 integration. shares compounds with LEDGF integ inh. actives 36% (n = 2,000). inhibition, % at 3.7 µM; in the data active means inhibition above about 14%
* = called active by the depositor; . = no result shown.

SMILES	ARFGAP1 inh	LEDGF integ inh	ASAP1 inh	TCR CD3 inh	UHRF1 binding	MBD2 DNA inh	IN multimer act	TR-FRET interf	LEDGF integ conf
Oc1ccc(/C=C/c2cc(O)cc(O)c2)cc1	3	2	9	2	-1	-4	.	.	.
Cc1ccc(C)c(OCc2cc(C(=O)N3CCNC(=O)C3)no2)c1	3	27*	5	-2	3	1	-1	4	4
COC(=O)C1(C)NCCc2c1[nH]c1ccccc21 (stereo not given)	-5	0	-3	4	0	-4	.	.	.
CCC(COC)Oc1cc(NCc2ccccc2)c2ncn(C(C)C)c2c1 (stereo not given)	7	27*	12	5	4	-13	0	-1	30*
CC(NS(=O)(=O)c1ccc(Br)cc1F)[C@H](O)c1ccccc1 (stereo not given in full)	-6	15*	-4	7	-2	4	2	-8	-3
O=C(NC12CC3CC(CC(C3)C1)C2)c1cc(F)c(F)c(F)c1F	-10	-3	2	0	3	5	.	.	.
CC1=C(C(=O)N2CCOCC2)CC(CC(=O)NC2CCCCC2)C(=O)N1Cc1ccc(C(C)(C)C)cc1 (stereo not given)	7	-2	2	2	0	0	.	.	.
COc1cc(NC(=S)NN2CCN(C)CC2)cc(OC)c1OC	1	1	-4	8	-1	3	.	.	.
CC1(C(=O)NS(=O)(=O)c2cccc(F)c2)CCN1C(=O)Cc1cccc2ccccc12 (stereo not given)	-4	-2	-7	0	1	2	.	.	.
COc1ccc(C(=O)NC(=S)N(Cc2ccccc2)Cc2ccccc2)cc1	10	15*	2	6	-4	-2	1	-5	9
Cc1ccc(NC(=O)CCC2CC(C)(C)OC2=O)cc1 (stereo not given)	-8	-2	-15	7	2	-1	.	.	.
CN(C)CCNC(=O)COc1ccc(Cl)cc1Cl	-8	-2	-9	-3	-2	0	.	.	.

Screens deposited in PubChem BioAssay by The Scripps Research Institute Molecular Screening Center.
